Data as given in PMC5756105 (Journal of proteome research, 2017).
Counter-ions that a name gives are not always drawn. Like-named read-outs stand apart in the source and are kept apart here.

Assays:
hMSCs = assay: CCK-8 cell viability assay on 96-well plates, basal hMSCs; type: cell-based, human; conditions: for reduction in toxicity from basal hMSCs to their osteogenic progenies: basal hMSCs vs OD1-OD6; for IC50: read-out: IC50 hMSC
basal hMSCs = assay: qHTS CellTiter-Glo viability assay in 1536-well format, basal hMSCs; type: cell-based, human; conditions: qHTS CTG, basal vs osteogenesis day 1
Summary of the method: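 hMSCs were seeded at 500 cells/well directly in basal or osteogenic differentiation medium (osteogenesis day 1 arm) and held 24 h at 37°C/5% CO₂. A LOPAC library was then added at seven concentrations (0.0029–46 μM, 1:5 serial dilutions) for 48 h. ATP was read by CellTiter-Glo luminescence after 30 min at room temperature. IC₅₀ and efficacy came from dose-response curves, with hit cutoffs of efficacy ≥ 50% and IC₅₀ ≤ 20 μM.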

hiPSCs = assay: CCK-8 cell viability assay on 96-well plates, basal hiPSCs; type: cell-based, human; conditions: for higher sensitivity of hiPSCs compared to basal hMSCs: ratio of IC50, hiPSCs vs basal hMSCs; for IC50: read-out: IC50 hiPSC; for dependency of effects on stages of hepatogenic differentiation of hiPSCs: Phase I-III
[1] = system: hepatic differentiation Phase I cells; assay: CCK-8 cell viability assay, hiPSCs at end of hepatogenic differentiation Phase I; type: cell-based; conditions: Homo sapiens, HepA, 48 h, read-out: IC50 Hepa Diff Phase I
hMSC-OD1 = assay: CCK-8 cell viability assay on 96-well plates, hMSCs osteogenesis Day 1; type: cell-based; conditions: Homo sapiens, read-out: IC50 hMSC-OD1
[2] = system: hepatic differentiation Phase II cells; type: cell-based; conditions: Homo sapiens, HepA, 48 h, read-out: IC50 Hepa Diff Phase II
hMSC-OD3 = assay: CCK-8 cell viability assay on 96-well plates, hMSCs osteogenesis Day 3; type: cell-based; conditions: Homo sapiens, read-out: IC50 hMSC-OD3
hMSC-OD6 = assay: CCK-8 cell viability assay on 96-well plates, hMSCs osteogenesis Day 6; type: cell-based; conditions: Homo sapiens, read-out: IC50 hMSC-OD6
[3] = system: hepatic differentiation Phase III cells; type: cell-based; conditions: Homo sapiens, HepA, 48 h, read-out: IC50 Hepa Diff Phase III
[4] = basal hMSCs, 48-hour treatment, CCK-8, mean ± s.e.m., n=3
[5] = basal hiPSCs, 48-hour treatment, CCK-8, mean ± s.e.m., n=3

SMILES	reduction in toxicity from basal hMSCs to their osteogenic progenies (hMSCs)	IC50 (hMSCs; [4]) [nM]	toxicity to basal hMSCs versus osteogenic hMSCs in primary screening (basal hMSCs)	higher sensitivity of hiPSCs compared to basal hMSCs (hiPSCs)	IC50 (hiPSCs; [5]) [nM]	IC50 (hMSCs; Homo sapiens, 48 h) [nM]	IC50 [1] [nM]	IC50 (hMSC-OD1) [µM]	IC50 [2] [nM]	IC50 (hMSC-OD3) [µM]	IC50 (hiPSCs; Homo sapiens, 48 h) [nM]	dependency of effects on stages of hepatogenic differentiation of hiPSCs (hiPSCs)	IC50 (hMSC-OD6) [µM]	IC50 [3] [µM]	decrease in toxicity from basal to OD6 (hMSCs; hMSCs, basal vs OD6, p<0.001) [fold]	differentiation-stage dependency of toxicity on hMSCs (hMSCs; basal hMSCs vs OD1 to OD6)
CC[n+]1c(/C=C/C=C2/N(C)c3ccccc3C2(C)C)sc2ccccc21.[I-] [AC-93253]	3~4 fold	3940 ± 1180	much higher toxicity	more than 30 times	90 ± 38											
C[C@@]12C(=O)OC(=O)[C@]1(C)[C@H]1CC[C@@H]2O1 [Cantharidin, cantharidin]	3~4 fold					1540 ± 500	2700 ± 490	3.98 ± 0.69	2580 ± 280	4.95 ± 1.33	4360 ± 1400	not significantly dependent	6.17 ± 2.55	1.12 ± 0.34		
CC(=O)[C@]1(O)Cc2c(O)c3c(c(O)c2[C@@H](O[C@H]2C[C@H](N)[C@H](O)[C@H](C)O2)C1)C(=O)c1ccccc1C3=O [Idarubicin, idarubicin hydrochloride]		380 ± 74		more than 30 times			70 ± 3	2.96 ± 0.22	1250 ± 230	7.43 ± 4.56	4 ± 1	significantly dependent	10.8 ± 0.43	4.99 ± 1.38	28	
O=C1C(SCCO)=C(SCCO)C(=O)c2ccccc21 [NSC 95397]		6550 ± 1760			6910 ± 3010											not differentiation-stage dependent
